Assay results published in article PMC4127500 (Scientific Reports, 2014).
In brackets after ≈: the same amount, converted by molar mass.

Tests used:
E. coli 6881 = assay: Minimum inhibitory concentration; type: cell-based
Summary of the method: (§1)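 Broth microdilution in Mueller Hinton Broth per CLSI. Inoculum was pre-incubated in TSB at 30°C to 0.5 McFarland. Amoxicillin, ampicillin, cefotaxime and gentamicin were tested over 0.5–1024 µg.mL−1, alone or with test compound at 128 µg.mL−1. Each set was repeated three times.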

E. coli 2101123 = assay: Minimum inhibitory concentration; type: cell-based
Summary of the method: as §1

E. coli 1812446 = assay: Minimum inhibitory concentration; type: cell-based
Summary of the method: as §1

P. aeruginosa 6817 = assay: Minimum inhibitory concentration; type: cell-based
Summary of the method: as §1

B. cereus 6591 = assay: Minimum inhibitory concentration; type: cell-based
Summary of the method: as §1

S. aureus 7314 = assay: Minimum inhibitory concentration; type: cell-based
Summary of the method: as §1

S. aureus ATCC33591 = assay: Minimum inhibitory concentration; type: cell-based
Summary of the method: as §1

E. coli (TEM-1) = assay: Minimum inhibitory concentration; type: cell-based
Summary of the method: as §1

RAW 264.7 cells = assay: MTT cell viability assay; type: cell-based, murine; conditions: RAW 264.7 monocytes; 24 h
Summary of the method: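 RAW 264.7 cells kept in DMEM with 4 mM L-glutamine, 10% FCS, 2 mM nonessential amino acids and penicillin/streptomycin at 37°C, 5% CO2. Cells were exposed 24 h to test compound or antibiotics, free or combined. Viability was read by MTT (reagent 5 mg.mL−1 in PBS) in three replicates, as % of PBS (pH 7.4) control; mastoparan-L (1–100 μg.mL−1) was the positive control.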

S. aureus (ATCC33591) = assay: Murine non-lethal Staphylococcus aureus infection model; type: in vivo, C57BL/6 mice; conditions: S. aureus infected mice
Summary of the method: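 C57BL/6 mice (18–22 g, n = 6/group) got i.p. 100 µL of S. aureus ATCC33591 at 2 × 10^5 CFU.mL−1. After 1 h, penicillin or ampicillin (100 or 200 mg.kg−1) or cefotaxime (35 mg.kg−1) was given i.p. at 12, 24, 48 and 72 h over 7 days. Day-7 blood and peritoneal fluid were serially diluted, plated in triplicate on mannitol salt agar, and counted as CFU.mL−1.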

[1] = tested on: E. coli 1812446 clinical strain; assay: Murine non-lethal Escherichia coli infection model; type: in vivo, C57BL/6 mice; conditions: E. coli infected mice
Summary of the method: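 C57BL/6 mice (18–22 g, n = 6/group) got i.p. 200 μl holding 2.5 × 10^8 CFU of E. coli 1812446. One hour later they were treated i.p. with penicillin or ampicillin (100 or 200 mg.kg−1) or gentamicin (10 mg.kg−1), at 12, 24, 48 and 72 h over 7 days. On day 7, blood and peritoneal fluid were serially diluted and plated in triplicate on Mueller Hinton agar at 37°C overnight. Detection limit was 100 CFU.ml−1.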

[2] = E. coli 6881, in the presence of dBLIP1 (128 µg.mL^−1)
[3] = E. coli 6881, in the presence of dBLIP2 (128 µg.mL^−1)
[4] = E. coli 2101123, in the presence of dBLIP1 (128 µg.mL^−1)
[5] = E. coli 2101123, in the presence of dBLIP2 (128 µg.mL^−1)
[6] = E. coli 1812446, in the presence of dBLIP1 (128 µg.mL^−1)
[7] = E. coli 1812446, in the presence of dBLIP2 (128 µg.mL^−1)
[8] = P. aeruginosa 6817, in the presence of dBLIP1 (128 µg.mL^−1)
[9] = P. aeruginosa 6817, in the presence of dBLIP2 (128 µg.mL^−1)
[10] = B. cereus 6591, in the presence of dBLIP1 (128 µg.mL^−1)
[11] = B. cereus 6591, in the presence of dBLIP2 (128 µg.mL^−1)
[12] = S. aureus 7314, in the presence of dBLIP1 (128 µg.mL^−1)
[13] = S. aureus 7314, in the presence of dBLIP2 (128 µg.mL^−1)
[14] = S. aureus ATCC33591, in the presence of dBLIP1 (128 µg.mL^−1)
[15] = S. aureus ATCC33591, in the presence of dBLIP2 (128 µg.mL^−1)
[16] = Staphylococcus aureus, ATCC33591
[17] = E. coli (TEM-1), in the presence of dBLIP1 (128 µg.mL^−1)
[18] = E. coli (TEM-1), in the presence of dBLIP2 (128 µg.mL^−1)

Row | Compound | MIC (E. coli 6881; [2]) | MIC (E. coli 6881; [3]) | MIC (E. coli 6881; Escherichia coli, 6881) | MIC (E. coli 2101123; [4]) | MIC (E. coli 2101123; [5]) | MIC (E. coli 2101123; Escherichia coli, 2101123) | MIC (E. coli 1812446; [6]) | MIC (E. coli 1812446; [7]) | MIC (E. coli 1812446; Escherichia coli, 1812446) | MIC (P. aeruginosa 6817; [8]) | MIC (P. aeruginosa 6817; [9]) | MIC (P. aeruginosa 6817; Pseudomonas aeruginosa, 6817) | MIC (B. cereus 6591; [10]) | MIC (B. cereus 6591; [11]) | MIC (B. cereus 6591; Bacillus cereus, 6591) | MIC (S. aureus 7314; [12]) | MIC (S. aureus 7314; [13]) | MIC (S. aureus 7314; Staphylococcus aureus, 7314) | MIC (S. aureus ATCC33591; [14]) | MIC (S. aureus ATCC33591; [15]) | further results
1 | CC1(C)S[C@@H]2[C@H](NC(=O)[C@H](N)c3ccccc3)C(=O)N2[C@H]1C(=O)O [AMP, Ampicillin] | 32 µg/mL | 32 µg/mL | 128 µg/mL (≈ 366 µM) | 256 µg/mL | 256 µg/mL | > 512 µg/mL | 512 µg/mL | 512 µg/mL | > 512 µg/mL | 32 µg/mL | 32 µg/mL | 512 µg/mL (≈ 1470 µM) | 16 µg/mL | 8 µg/mL | 256 µg/mL (≈ 733 µM) | 32 µg/mL | 32 µg/mL | 512 µg/mL (≈ 1470 µM) | 128 µg/mL | 128 µg/mL | MIC (S. aureus ATCC33591; [16]): 512 µg/mL (≈ 1470 µM); MIC (E. coli (TEM-1); Escherichia coli): 1020 µg/mL (≈ 2930 µM); cytotoxic activity against RAW 264.7 (MTT cell viability) (RAW 264.7 cells): 200 µg/mL; CFU, antibiotic alone (S. aureus (ATCC33591); 200 mg.kg^−1 i.p.): CFUs were slightly reduced; CFU, antibiotic alone ([1]; 100 mg.kg^−1 i.p.): did not cause any bactericidal effect; CFU, antibiotic alone ([1]; 200 mg.kg^−1 i.p.): a lower reduction in CFU
2 | CC1(C)S[C@@H]2[C@H](NC(=O)[C@H](N)c3ccc(O)cc3)C(=O)N2[C@H]1C(=O)O [AMX, Amoxicillin] | 32 µg/mL | 16 µg/mL | 128 µg/mL (≈ 350 µM) | 8 µg/mL | 8 µg/mL | 256 µg/mL (≈ 701 µM) | 16 µg/mL | 16 µg/mL | 256 µg/mL (≈ 701 µM) | 32 µg/mL | 16 µg/mL | 512 µg/mL (≈ 1400 µM) | 8 µg/mL | 8 µg/mL | 256 µg/mL (≈ 701 µM) | 32 µg/mL | 16 µg/mL | 512 µg/mL (≈ 1400 µM) | 32 µg/mL | 32 µg/mL | MIC (S. aureus ATCC33591; [16]): 512 µg/mL (≈ 1400 µM); MIC (E. coli (TEM-1); Escherichia coli): 128 µg/mL (≈ 350 µM)
3 | CO/N=C(\C(=O)N[C@@H]1C(=O)N2C(C(=O)O)=C(COC(C)=O)CS[C@H]12)c1csc(N)n1 [CTX, Cefotaxime] | 8 µg/mL | 8 µg/mL | 64 µg/mL (≈ 141 µM) | 8 µg/mL | 8 µg/mL | 128 µg/mL (≈ 281 µM) | 16 µg/mL | 16 µg/mL | 256 µg/mL (≈ 562 µM) | 8 µg/mL | 8 µg/mL | 64 µg/mL (≈ 141 µM) | 8 µg/mL | 8 µg/mL | 64 µg/mL (≈ 141 µM) | 8 µg/mL | 8 µg/mL | 128 µg/mL (≈ 281 µM) | 8 µg/mL | 8 µg/mL | MIC (S. aureus ATCC33591; [16]): 128 µg/mL (≈ 281 µM); MIC (E. coli (TEM-1); [17]): 4 µg/mL; MIC (E. coli (TEM-1); [18]): 4 µg/mL; MIC (E. coli (TEM-1); Escherichia coli): 32 µg/mL (≈ 70.3 µM); CFU, antibiotic alone (S. aureus (ATCC33591); cefotaxime 35 mg.kg^−1 i.p.): efficient reduction in CFU
4 | CNC(C)C1CCC(N)C(OC2C(N)CC(N)C(OC3OCC(C)(O)C(NC)C3O)C2O)O1 (centres unmarked) [GEN, Gentamicin] | 4 µg/mL | 4 µg/mL | 32 µg/mL (≈ 67 µM) | 128 µg/mL | 128 µg/mL | 256 µg/mL (≈ 536 µM) | 128 µg/mL | 128 µg/mL | 512 µg/mL (≈ 1070 µM) | 8 µg/mL | 8 µg/mL | 32 µg/mL (≈ 67 µM) | 4 µg/mL | 4 µg/mL | 32 µg/mL (≈ 67 µM) | 8 µg/mL | 8 µg/mL | 64 µg/mL (≈ 134 µM) | 8 µg/mL | 8 µg/mL | MIC (S. aureus ATCC33591; [16]): 64 µg/mL (≈ 134 µM); MIC (E. coli (TEM-1); [17]): 4 µg/mL; MIC (E. coli (TEM-1); [18]): 4 µg/mL; MIC (E. coli (TEM-1); Escherichia coli): 32 µg/mL (≈ 67 µM); cytotoxic activity against RAW 264.7 (MTT cell viability) (RAW 264.7 cells): 150 µg/mL; CFU, antibiotic alone ([1]; gentamicin 10 mg.kg^−1 i.p.): efficient CFU decline
5 | CC1(C)S[C@@H]2[C@H](NC(=O)Cc3ccccc3)C(=O)N2[C@H]1C(=O)O [Penicillin G] |  |  |  |  |  |  |  |  |  |  |  |  |  |  |  |  |  |  |  |  | cytotoxic activity against RAW 264.7 (MTT cell viability) (RAW 264.7 cells): 150 µg/mL
6 | Mastoparan-L |  |  |  |  |  |  |  |  |  |  |  |  |  |  |  |  |  |  |  |  | cytotoxic activity against RAW 264.7 (MTT cell viability) (RAW 264.7 cells): 10 µg/mL
